This is a sample that favours compounds with a hit; in the whole collection about 2.3% have one here.
MEKK2wt PB1 HTS: raises or lowers MEK5 binding to wildtype human MEKK2 PB1 domain; Q9Y2U5; bead flow cytometry, Alexa488-MEK5 binding to MEKK2 WT; actives lie on both sides; binding response (% of control), % at 10 µM; 290,000 tested, 1.1% active; in the data active means binding response below about 67% or above about 130%
MEKK3 PB1 HTS: raises or lowers MEK5 binding to the human MEKK3 PB1 domain; AID 1529; binding response (% of control), % at 10 µM; bead-based flow cytometry, Alexa488-MEK5 binding to MEKK3; actives lie on both sides; 0 = blocked by unlabeled MEK5, 100 = vehicle; 290,000 tested, 1.4% active;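 active means binding response more than 3 SD above or below the average of its plate-row segment, actives on both sides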;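 further: Alexa488 bead fluorescence after subtracting the streptavidin-only scavenger bead signal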
Target sequence (Q99759 whole entry, looked up, the tested form may be a part): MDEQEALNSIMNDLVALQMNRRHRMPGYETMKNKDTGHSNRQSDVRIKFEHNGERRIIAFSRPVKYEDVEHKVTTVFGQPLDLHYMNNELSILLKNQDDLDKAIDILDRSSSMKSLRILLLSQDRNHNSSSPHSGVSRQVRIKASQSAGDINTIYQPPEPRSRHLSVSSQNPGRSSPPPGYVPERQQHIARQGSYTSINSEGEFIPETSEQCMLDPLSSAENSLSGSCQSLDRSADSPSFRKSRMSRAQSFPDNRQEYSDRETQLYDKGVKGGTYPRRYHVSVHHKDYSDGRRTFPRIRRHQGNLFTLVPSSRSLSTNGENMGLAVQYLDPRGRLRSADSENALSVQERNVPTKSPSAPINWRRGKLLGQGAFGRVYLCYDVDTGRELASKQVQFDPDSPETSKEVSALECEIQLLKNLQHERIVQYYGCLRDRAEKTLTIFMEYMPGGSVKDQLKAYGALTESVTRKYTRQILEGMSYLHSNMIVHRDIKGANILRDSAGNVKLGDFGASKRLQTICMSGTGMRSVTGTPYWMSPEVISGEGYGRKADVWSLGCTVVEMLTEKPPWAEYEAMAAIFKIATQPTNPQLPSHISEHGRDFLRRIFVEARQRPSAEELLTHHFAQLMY
MEKK2mut PB1 HTS: signal of MEK5 binding to mutant human MEKK2 PB1 domain; bead flow cytometry, Alexa488-MEK5 binding to MEKK2 mutant; 290,000 tested, 0.35% active; percent response, % at 10 µM; in the data active means percent response above about 24%, passing the limit was not always enough
Arrestin-AP2 inh: inhibitors of human beta-arrestin and AP2 interaction; FITC-arrestin peptide / GST-AP2 beads, flow cytometry; AP2 beta2 appendage carries R879A mutation; inhibition, % at 10 µM; 340,000 tested, 0.31% active;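 active means inhibition above a set limit, near 3 SD of compounds lacking own fluorescence, cut at about 54% in these data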
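system = GST-tagged AP2 beta2-adaptin appendage (R879A) on 4 µm glutathione beads | reagent = FITC-labelled arrestin peptide probe, 50 nM final | schedule = compound with beads 12 min RT, then probe 1 h RT | signal = HyperCyt-sampled flow cytometry, FL1 channel, ex 488/em 535 nm | read-out = percent response from loss of bead-bound FITC fluorescence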
MEKK2wt confirm: raises or lowers MEK5 binding to wildtype human MEKK2, retest; 5,900 tested, 2.4% active; bead flow cytometry, Alexa488-MEK5 binding to MEKK2 WT; actives lie on both sides; shares compounds with MEKK3 PB1 HTS; binding response (% of control), % at 10 µM; in the data active means binding response below about 16% or above about 210%; inactive means in between
MEKK2mut confirm: signal of MEK5 binding to mutant human MEKK2, retest. shares compounds with MEKK3 PB1 HTS. bead flow cytometry, Alexa488-MEK5 binding to MEKK2 mutant. percent response, % at 10 µM. 5,900 tested, 2% active; in the data active means percent response mostly above about 71%, no sharp cut-off; inactive means mostly below about 38%;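 further: higher means compound restores mutant binding toward wildtype level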
MEKK3-MEK5 inh: confirmation of inhibitors of MEK5 binding to human MEKK3; shares compounds with MEKK3 PB1 HTS; bead flow cytometry, Alexa488-MEK5 binding to MEKK3; hits give low values; binding response (% of control), % at 10 µM; 5,900 tested, 1.8% active; AID 1894;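 active means binding response below 72% of control, or above a set upper limit, though filed actives all read lower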
Each line names hits and unclear results; the compound was inactive in the other large screens (follow-up assays come after a bar, where shown); [ ] = another dose, or the depositor's remark.

COc1ccc(NC(=O)c2c(C)noc2C(C)C)cc1S(=O)(=O)N1CCCCC1	none (no result: MEKK2wt PB1 HTS, MEKK3 PB1 HTS, MEKK2mut PB1 HTS)
Cc1ccc2nc(CSc3nnc(-c4ccco4)n3-c3ccccc3)cc(=O)n2c1	none
O=C(NCCCc1ccccc1)C1CC1	none (no result: MEKK2wt PB1 HTS, MEKK3 PB1 HTS, MEKK2mut PB1 HTS)
COc1ccccc1C(=O)Nc1nnc(S(=O)(=O)N2CCCCCC2)s1	none
CCOc1cccc(C(=O)Nc2ccc3c(c2)OCCO3)c1	MEKK2wt PB1 HTS 38[inhibitor], MEKK3 PB1 HTS 26[inhibitor] | MEKK2wt confirm inactive | MEKK2mut confirm inactive | MEKK3-MEK5 inh inactive
CCc1ccc(NC(=S)NC(=O)CC(C)C)cc1	MEKK3 PB1 HTS 148.0 | MEKK2wt confirm inactive | MEKK2mut confirm inactive | MEKK3-MEK5 inh inactive
C/C(=N\NC(=O)c1cc(O)cc(O)c1)c1ccc(NC(=O)Cc2ccccc2)cc1	MEKK2wt PB1 HTS 68.0[inhibitor], MEKK3 PB1 HTS 71.0[inhibitor] | MEKK2wt confirm inactive | MEKK2mut confirm inactive | MEKK3-MEK5 inh 70.0
c1ccc(CN(CC2=NCCN2)c2ccccc2)cc1	none
CC(C)C(NC(=O)c1ccccc1)C(=O)N/N=C\c1ccco1 (configuration not stated)	none
Cc1cc(C)nc(SCc2cc(=O)c(OC(=O)c3ccc(Br)o3)co2)n1	MEKK3 PB1 HTS 128.0 | MEKK2wt confirm inactive | MEKK2mut confirm inactive | MEKK3-MEK5 inh inactive
O=C(CCCN1C(=O)c2ccccc2C1=O)NCc1ccc(F)cc1	MEKK2mut PB1 HTS 33.0 | MEKK2wt confirm inactive | MEKK2mut confirm inactive | MEKK3-MEK5 inh inactive
O=C(Cn1cc[n+](CC(=O)c2ccc(Cl)cc2Cl)c1)c1ccc(Cl)cc1Cl	MEKK2wt PB1 HTS 174 | MEKK2wt confirm inactive | MEKK2mut confirm inactive | MEKK3-MEK5 inh inactive
Cc1nnc(SCC(N)=O)n1CCc1ccccc1	MEKK3 PB1 HTS 136.0 | MEKK2wt confirm inactive | MEKK2mut confirm inactive | MEKK3-MEK5 inh inactive
O=C1CSc2cc(Cl)ccc2N1	none (no result: MEKK2wt PB1 HTS, MEKK3 PB1 HTS, MEKK2mut PB1 HTS)
CC(C)OCCCNC(=O)C1CCN(S(=O)(=O)N2CCCC2)CC1	none
COc1ccc(C(=O)NNC2=Nc3cccc4cccc2c34)cc1	none
CC(=O)O[C@H]1[C@H](C)OC=C[C@@H]1OC(C)=O	MEKK2wt PB1 HTS 151.0 | MEKK2wt confirm inactive | MEKK2mut confirm inactive | MEKK3-MEK5 inh inactive
CCN(CC)CCCN(C(=O)c1cccc(C)c1)c1nc(-c2ccc(OC)cc2)cs1	MEKK2wt PB1 HTS 143 | MEKK2wt confirm inactive | MEKK2mut confirm inactive | MEKK3-MEK5 inh inactive
COc1ccc2c(c1)[n+](=O)c(C(C)=O)c(C)n2[O-]	none
CCOc1ccc(CN2CCN(Cc3cnn(CC)c3C)CC2CCO)cc1 (configuration not stated)	MEKK3 PB1 HTS 48[inhibitor] | MEKK2wt confirm inactive | MEKK2mut confirm inactive | MEKK3-MEK5 inh inactive
Cc1cccc(C2c3[nH]c4ccccc4c3CCN2C(=O)c2cn(C)c3ccccc3c2=O)n1 (configuration not stated)	MEKK2wt PB1 HTS 46.0[inhibitor] | MEKK2wt confirm inactive | MEKK2mut confirm inactive | MEKK3-MEK5 inh inactive
COc1cccc(OC)c1C(=O)Nc1ccccc1N1CCCC1	none
COc1cccc(CNC(C)C(=O)Nc2ccc3c(c2)OCCO3)c1 (configuration not stated)	none

Compound activity deposited in PubChem BioAssay by NMMLSC.
